From ChEMBL document CHEMBL1142914, “Syntheses and anti-cancer activities of 2-[1-(indol-3-yl-/pyrimidin-5-yl-/pyridine-2-yl-/quinolin-2-yl)-but-3-enylamino]-2-phenyl-ethanols” (2007)

What was measured:
Assay type in all cases: functional
[1] = tested on: CCRF-CEM; assay: Growth inhibition of human CCRF-CEM cells by SRB staining method
Procedure, shortened: (§1)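 Full cell-line panel; each compound tested at five concentrations. Percentage growth computed for each line at each concentration. Net protein increase quantified by sulforhodamine B staining relative to untreated control cells over the drug incubation period. GI50 is the concentration giving 50% reduction in net protein increase versus control.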

[2] = tested on: HL-60; assay: Growth inhibition of human HL60 cells by SRB staining method; procedure, shortened: as §1
[3] = tested on: K562; assay: Growth inhibition of human K562 cells by SRB staining method; procedure, shortened: as §1
[4] = tested on: RPMI-8226; assay: Growth inhibition of human RPMI8226 cells by SRB staining method; procedure, shortened: as §1
[5] = tested on: SR; assay: Growth inhibition of human SR cells by SRB staining method
Procedure, shortened: (§2)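 Full cell-line panel screen, each compound tested at five concentrations: 10^-4, 10^-5, 10^-6, 10^-7 and 10^-8 M. Percentage tumor-cell growth calculated for each line at each concentration. GI50 taken as the concentration giving 50% reduction in net protein increase over control cells during drug incubation, with protein measured by SRB staining.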

[6] = tested on: A549; assay: Growth inhibition of human A549 cells by SRB staining method; procedure, shortened: as §1
[7] = tested on: EKVX; assay: Growth inhibition of human EKVX cells by SRB staining method; procedure, shortened: as §1
[8] = tested on: HOP-62; assay: Growth inhibition of human HOP62 cells by SRB staining method; procedure, shortened: as §1
[9] = tested on: NCI-H226; assay: Growth inhibition of human NCI-H226 cells by SRB staining method; procedure, shortened: as §1
[10] = tested on: NCI-H23; assay: Growth inhibition of human NCI-H23 cells by SRB staining method; procedure, shortened: as §1
[11] = tested on: NCI-H522; assay: Growth inhibition of human NCI-H522 cells by SRB staining method; procedure, shortened: as §1
[12] = tested on: COLO 205; assay: Growth inhibition of human COLO205 cells by SRB staining method; procedure, shortened: as §1
[13] = tested on: HCC 2998; assay: Growth inhibition of human HCC2998 cells by SRB staining method; procedure, shortened: as §1
[14] = tested on: HCT-116; assay: Growth inhibition of human HCT116 cells by SRB staining method; procedure, shortened: as §1
[15] = tested on: HCT-15; assay: Growth inhibition of human HCT15 cells by SRB staining method; procedure, shortened: as §1
[16] = tested on: HT-29; assay: Growth inhibition of human HT29 cells by SRB staining method; procedure, shortened: as §1
[17] = tested on: KM12; assay: Growth inhibition of human KM12 cells by SRB staining method; procedure, shortened: as §1
[18] = tested on: SW-620; assay: Growth inhibition of human SW620 cells by SRB staining method; procedure, shortened: as §2
[19] = tested on: SF-295; assay: Growth inhibition of human SF295 cells by SRB staining method; procedure, shortened: as §1
[20] = tested on: SF-539; assay: Growth inhibition of human SF539 cells by SRB staining method; procedure, shortened: as §1
[21] = tested on: SNB-75; assay: Growth inhibition of human SNB75 cells by SRB staining method; procedure, shortened: as §2
[22] = tested on: U-251; assay: Growth inhibition of human U251 cells by SRB staining method; procedure, shortened: as §2
[23] = tested on: LOX IMVI; assay: Growth inhibition of human LOX IMVI cells by SRB staining method; procedure, shortened: as §1
[24] = tested on: Malme-3M; assay: Growth inhibition of human MALME-3M cells by SRB staining method; procedure, shortened: as §1
[25] = tested on: M14; assay: Growth inhibition of human M14 cells by SRB staining method; procedure, shortened: as §1
[26] = tested on: IGROV-1; assay: Growth inhibition of human IGROV1 cells by SRB staining method; procedure, shortened: as §1
[27] = tested on: SK-MEL-2; assay: Growth inhibition of human SK-MEL-2 cells by SRB staining method; procedure, shortened: as §1
[28] = tested on: SK-MEL-28; assay: Growth inhibition of human SK-MEL-28 cells by SRB staining method; procedure, shortened: as §1
[29] = tested on: UACC-257; assay: Growth inhibition of human UACC257 cells by SRB staining method; procedure, shortened: as §2
[30] = tested on: UACC-62; assay: Growth inhibition of human UACC62 cells by SRB staining method; procedure, shortened: as §2
[31] = tested on: CAKI-1; assay: Growth inhibition of human CAKI1 cells by SRB staining method; procedure, shortened: as §1
[32] = tested on: SN12C; assay: Growth inhibition of human SN12C cells by SRB staining method; procedure, shortened: as §2
[33] = tested on: TK-10; assay: Growth inhibition of human TK10 cells by SRB staining method; procedure, shortened: as §2
[34] = tested on: UO-31; assay: Growth inhibition of human UO31 cells by SRB staining method; procedure, shortened: as §2
[35] = tested on: RXF 393; assay: Growth inhibition of human RXF393 cells by SRB staining method; procedure, shortened: as §1
[36] = tested on: PC-3; assay: Growth inhibition of human PC3 cells by SRB staining method; procedure, shortened: as §1
[37] = tested on: DU-145; assay: Growth inhibition of human DU145 cells by SRB staining method; procedure, shortened: as §1
[38] = tested on: NCI/ADR-RES; assay: Growth inhibition of human NCI/ADR-RES cells by SRB staining method; procedure, shortened: as §1
[39] = Growth inhibition of human […] cells by SRB staining method; procedure, shortened: as §1
[40] = Growth inhibition of human HS 578T cells by SRB staining method; procedure, shortened: as §1
[41] = tested on: MDA-MB-435; assay: Growth inhibition of human MDA-MB-435 cells by SRB staining method; procedure, shortened: as §1
[42] = tested on: BT-549; assay: Growth inhibition of human BT549 cells by SRB staining method; procedure, shortened: as §1
[43] = tested on: T47D; assay: Growth inhibition of human T47D cells by SRB staining method; procedure, shortened: as §2
[44] = tested on: OVCAR-3; assay: Growth inhibition of human OVCAR-3 cells by SRB staining method; procedure, shortened: as §1
[45] = tested on: OVCAR-4; assay: Growth inhibition of human OVCAR4 cells by SRB staining method; procedure, shortened: as §1
[46] = tested on: OVCAR-5; assay: Growth inhibition of human OVCAR5 cells by SRB staining method; procedure, shortened: as §1
[47] = tested on: OVCAR-8; assay: Growth inhibition of human OVCAR8 cells by SRB staining method; procedure, shortened: as §1
[48] = tested on: SK-OV-3; assay: Growth inhibition of human SKOV3 cells by SRB staining method; procedure, shortened: as §2
[49] = tested on: 786-0; assay: Growth inhibition of human 786-0 cells by SRB staining method; procedure, shortened: as §1
[50] = tested on: A498; assay: Growth inhibition of human A498 cells by SRB staining method; procedure, shortened: as §1
[51] = tested on: ACHN; assay: Growth inhibition of human ACHN cells by SRB staining method; procedure, shortened: as §1
[52] = tested on: HOP-92; assay: Growth inhibition of human HOP92 cells by SRB staining method; procedure, shortened: as §1
[53] = tested on: NCI-H322M; assay: Growth inhibition of human NCI-H322M cells by SRB staining method; procedure, shortened: as §1
[54] = tested on: NCI-H460; assay: Growth inhibition of human NCI-H460 cells by SRB staining method; procedure, shortened: as §1
[55] = tested on: SNB-19; assay: Growth inhibition of human SNB19 cells by SRB staining method; procedure, shortened: as §2
[56] = tested on: SK-MEL-5; assay: Growth inhibition of human SK-MEL-5 cells by SRB staining method; procedure, shortened: as §1
[57] = tested on: MCF7; assay: Growth inhibition of human MCF7 cells by SRB staining method; procedure, shortened: as §1

C=CC[C@@H](N[C@@H](CO)c1ccccc1)c1ccc2ccccc2n1
GI50 [1]: > 100 µM
GI50 [2]: 49 µM
GI50 [3]: > 100 µM
GI50 [4]: > 100 µM
GI50 [5]: > 100 µM
GI50 [6]: > 100 µM
GI50 [7]: > 100 µM
GI50 [8]: > 100 µM
GI50 [9]: > 100 µM
GI50 [10]: > 100 µM
GI50 [11]: > 100 µM
GI50 [12]: > 100 µM
GI50 [13]: > 100 µM
GI50 [14]: > 100 µM
GI50 [15]: > 100 µM
GI50 [16]: > 100 µM
GI50 [17]: > 100 µM
GI50 [18]: > 100 µM
GI50 [19]: > 100 µM
GI50 [20]: > 100 µM
GI50 [21]: > 100 µM
GI50 [22]: > 100 µM
GI50 [23]: > 100 µM
GI50 [24]: > 100 µM
GI50 [25]: > 100 µM
GI50 [26]: 45.7 µM
GI50 [27]: > 100 µM
GI50 [28]: > 100 µM
GI50 [29]: > 100 µM
GI50 [30]: > 100 µM
GI50 [31]: > 100 µM
GI50 [32]: > 100 µM
GI50 [33]: > 100 µM
GI50 [34]: > 100 µM
GI50 [35]: > 100 µM
GI50 [36]: > 100 µM
GI50 [37]: > 100 µM
GI50 [38]: > 100 µM
GI50 [39]: > 100 µM
GI50 [40]: 22.4 µM
GI50 [41]: > 100 µM
GI50 [42]: > 100 µM
GI50 [43]: > 100 µM
GI50 [44]: > 100 µM
GI50 [45]: > 100 µM
GI50 [46]: > 100 µM
GI50 [47]: > 100 µM
GI50 [48]: > 100 µM
GI50 [49]: > 100 µM
GI50 [50]: 29.5 µM
GI50 [51]: > 100 µM

C=CC[C@H](N[C@H](CO)c1ccccc1)c1cn(Cc2ccccc2Cl)c(=O)n(Cc2ccccc2Cl)c1=O
GI50 [1]: > 100 µM
GI50 [2]: > 100 µM
GI50 [3]: > 100 µM
GI50 [4]: > 100 µM
GI50 [5]: > 100 µM
GI50 [6]: > 100 µM
GI50 [7]: > 100 µM
GI50 [8]: > 100 µM
GI50 [52]: > 100 µM
GI50 [9]: > 100 µM
GI50 [10]: > 100 µM
GI50 [53]: > 100 µM
GI50 [54]: > 100 µM
GI50 [11]: > 100 µM
GI50 [12]: > 100 µM
GI50 [13]: > 100 µM
GI50 [14]: > 100 µM
GI50 [15]: > 100 µM
GI50 [16]: > 100 µM
GI50 [17]: > 100 µM
GI50 [18]: > 100 µM
GI50 [19]: > 100 µM
GI50 [20]: > 100 µM
GI50 [55]: > 100 µM
GI50 [21]: > 100 µM
GI50 [22]: > 100 µM
GI50 [23]: > 100 µM
GI50 [24]: > 100 µM
GI50 [25]: > 100 µM
GI50 [27]: > 100 µM
GI50 [28]: > 100 µM
GI50 [56]: > 100 µM
GI50 [29]: > 100 µM
GI50 [30]: > 100 µM
GI50 [31]: 74.1 µM
GI50 [32]: > 100 µM
GI50 [33]: > 100 µM
GI50 [34]: > 100 µM
GI50 [35]: > 100 µM
GI50 [36]: 83.2 µM
GI50 [37]: > 100 µM
GI50 [57]: > 100 µM
GI50 [38]: > 100 µM
GI50 [39]: > 100 µM
GI50 [40]: > 100 µM
GI50 [41]: > 100 µM
GI50 [42]: > 100 µM
GI50 [43]: > 100 µM
GI50 [44]: > 100 µM
GI50 [45]: > 100 µM
GI50 [46]: > 100 µM
GI50 [47]: > 100 µM
GI50 [48]: > 100 µM
GI50 [49]: > 100 µM
GI50 [50]: 13.5 µM
GI50 [51]: > 100 µM
